# Test results: the RNAGym collection of RNA variant scans (doi:10.1126/science.aae0568)
# This sample holds only a part of the variants without activity.
# B1: tRNA (parent)
# chain: GUUCCGUUGGCGUAAUGGUAACGCGUCUCCCUCCUAAGGAGAAGACUGCGGGUUCGAGUCCCGUACGGAACG
# Variants of: B1
# Assay: yeast fitness relative to wild type (ratio to wild type); higher = fitter; tRNA-Arg(CCU), competitive growth, 37 C, YPD
# In short: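 The tRNA-Arg(CCU) gene variants were made by chemical synthesis with a 3% per-site mutation rate at 69 sites and inserted at the native genomic locus of Saccharomyces cerevisiae. After pooling, the strains were competed in YPD at 37°C for 24 hours in six parallel replicates. Gene amplicons from the start population and each end population were read by 100-nucleotide paired-end sequencing, and Darwinian fitness relative to wild type was taken from genotype frequency changes. Genotypes needed ≥ 100 starting reads, and estimates < 0.5 were set to 0.5.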
row,Variant,yeast fitness
1,GUUCGGUUGGUGUGAUGGUAACGCCUCUGCCUCCUAAGGAGAAGACUGCGGGUUCGAGUCCCGUACGGAACG [C5G C11U A14G G25C C29G],≤ 0.5
2,GUUCGGUUGGCGUAAUGGUAACGCGUCUCCCUCCUAAGGAGAAGUCUGCGGGUUCGAGUCCCGUACGCAACG [C5G A45U G68C],≤ 0.5
3,GUUCGGUUGGCGUAAUGGUAAUGCGGCUCCCACCAAAGGAGAAGACUGCGGGUUCGAGUCCCGUACGGCACG [C5G C22U U26G U32A U35A A69C],≤ 0.5
4,GUUCGGUUGGGGUUUUGGUAACGCGUCUCCCUCCUAAGGAGAAGACUGCGGGUUCGAGUCUCGUACGCAACG [C5G C11G A14U A15U C61U G68C],≤ 0.5
5,GUUCGGUUGGCGUAAUGGUAAUGCGUCUCCCUCCUCAGGAGGAGACUGCGGGUUCGAGUCCCGUACGGAACG [C5G C22U A36C A42G],≤ 0.5
6,GUUCGGUUGGAGUAAUGGUGACGCGUCCCCCUUCUAAGGAGAAGACUGCGGGUUCGAGUCCCGUACGGACCG [C5G C11A A20G U28C C33U A70C],≤ 0.5
7,GUUCGGUUGGCGUAAUGGUAACGCGUCUCCCUCCUAAGGAGAAGACUGCGGGUUCGAGUCCCGUACGGACCG [C5G A70C],0.905
8,GUUCGGUUGGCGUAAUGGUAACGCGUCUCCCUCCUAAGGAGAAGACUGCGGGUUCGAGUCCCGUACGGAUCG [C5G A70U],0.812
9,GUUCGGUUGGCGUAAUGGUAAAGCGCCUCCCUGCUAAGGAGAAGACUGCGGGUUCGAGUCCCGAACCGAACG [C5G C22A U26C C33G U64A G67C],0.544
10,GUUCGGUUGGCGUAAUGGUAAGGCGUCUCCCUCCUAAGGAGAAGACUGCGGGUUCGAGUCCAGUACGGAACG [C5G C22G C62A],0.509
11,GUUCGGUUGGGGUAAUGGUACCGCGUCUCCCUCCUAAGGAGAAGACUGCGGGUUCGAGUCCCGUACCGAACG [C5G C11G A21C G67C],≤ 0.5
12,GUUCGGUUGGCGUAAUGGUAACGUGUCUCCCUCCUAAGGAGAAGGCUGCGGGUUCGAGUCCCGUACGGAACG [C5G C24U A45G],0.799
13,GUUCGGUUGGCGUAAUGGUAAGGCGUCUCCCUCCUAAGGAGAAGGCUGCGGGUUCGAGUCCCGUUCGGAACG [C5G C22G A45G A65U],≤ 0.5
14,GUUCGGUUGGCGUAAUGGUAACGCGUCUCCCUCCUAAGGAGAAGACUGCGGGUUCGAGUCCCGUACGGCUCG [C5G A69C A70U],0.765
15,GUUCGGUUGGGGUAAUGGUAACGCGUCUCCCUCCUAAGGAGGAGACUGCGGGUUCGAGUCCCGUACGAAACG [C5G C11G A42G G68A],≤ 0.5
16,GUUCGGUUGGCGUAAUGGUAACGUGUCUCCCUCCUAAGGAGAAGACUGCGGGUUCGAGUCCCGUAAGGAACG [C5G C24U C66A],≤ 0.5
17,GUUCGGUUGGAGUAAAGGUAUCGCGUCUCCCUCCUAAGGAGAAGACUGCGGGUUCGAGUCCCGUACAGAACG [C5G C11A U16A A21U G67A],≤ 0.5
18,GUUCGGUUGGCGUAAUGGUAAAGCGCCUCCCUGCUAAGGAGAAGACUGCGGGUUCGAGUCCCGUACGGAACG [C5G C22A U26C C33G],0.564
19,GUUCGGUUGGCGUAAUGGUAACGUGUCUCCCUCCUAAGGAGAUGACUGCGGGUUUGAGUCCCGUACGCAACG [C5G C24U A43U C55U G68C],≤ 0.5

row,Variant,yeast fitness
1,GUUCGGUUGGCGUAAUGGUAAGGCGUCUCCCUCCUAAGCAGAAGACUGCGGGUUCGUGUCCCGUACGGAACG [C5G C22G G39C A57U],0.723
2,GUUCGGUUGGCGUAAUGGUAACGCGUCUCCCUCCUAAGGAGAAGACUGCGGGUUCGAGUCCCGUUCCGAACG [C5G A65U G67C],0.569
3,GUUCGGUUGGCGUAAUGGUAAUGCGUCGCCCUCCUAAGGAGAAGACUGCGGGUUCGAGUCCCGUACGGAACG [C5G C22U U28G],≤ 0.5
4,GUUCGGUUGGGGUACUGGUAACGCGUCUCCCUCCUAAGGAGAAGUCUGUGGGUUCGAGUCCCGUACGGAACG [C5G C11G A15C A45U C49U],≤ 0.5
5,GUUCGGUUGGUGUAAUGGUAACGCGUCUCCCUCCUAAGGAGAAGACAGCGGGUUCGAGUCCCGUACGCAACG [C5G C11U U47A G68C],≤ 0.5
6,GUUCGGUUGGUGUAAUGGUAACGCGUCUCCCUCCUAAGGAGAAGACUGCGGGUUCGAGUCCCGUACGGAACG [C5G C11U],0.886
7,GUUCGGUUGGGGUAAUGGUAACGCGUCUCCCUCCUAAGGAGAAGACUGCGGGUUCGAGUCCCGUACGGAACG [C5G C11G],0.614
8,GUUCGGUUGGCGUAAUGGUAAGGCGUCUCCCUCCUAAGGAGAAGACUGCGGGUUAGAGUCCCGUUCGGAACG [C5G C22G C55A A65U],0.63
9,GUUCGGUUGGCGUAAUGGUAAAGCGUCUCCUUCCUAAGGAGAAGACUGCUGGUUCGAGUUCCGUACGGAACG [C5G C22A C31U G50U C60U],≤ 0.5
10,GUUCGGUUGGUGUAAUGGUAACGCCUCUCCCUCCUAAGGAGAAGACUGCGGGUUCGAGUCCCGUACGGAACG [C5G C11U G25C],0.571
11,GUUCGGUUGGUGUAAUGGUAGCGCGUCUCCCUCCUAAGGAGAAGACUGCGGGUUCGAGUACCGUACGGAACG [C5G C11U A21G C60A],≤ 0.5
12,GUUCGGUUGGAGUGAUGGUAACGCCUCUGCCUCCUAAGGAGAAGACUGCGGGUUCGAGUACCGUACGGAACG [C5G C11A A14G G25C C29G C60A],≤ 0.5
13,GUUCGGUUGGAGUGAUGGUAACGCCUCUGCCUCCUAAGGAGAAGACUGCGGGUUCGAGUGCCGUACGGAACG [C5G C11A A14G G25C C29G C60G],≤ 0.5
14,GUUCGGUUGGGGUAAUGGUCACGCGUCUCCCUUUUAAGGAGAAGACUGCGGGUUCGAGUCGCGUACGGAACG [C5G C11G A20C C33U C34U C61G],0.529
15,GUUCGGUUGGGGUUUUGGUAACGCGUCUCCCUCCUAAGGAGAAGACUGCGGGUUCGAGUCCCGUGCGGAACG [C5G C11G A14U A15U A65G],≤ 0.5
16,GUUCGGUUGGCGUAAUGGUAACGUGUCUCCCUCCUAAGGAGAAGACUGCGGGUUCCAGUCCCGUACGGAACG [C5G C24U G56C],≤ 0.5
17,GUUCGGUUGGGGUAAUGGUAACGCGUGUCCCUCCUAAGGAGAAGACUACGGGUUCGAGUCCCGUACGGAACG [C5G C11G C27G G48A],0.524
18,GUUCGGUUGGCGUAAUGGUAACGGGUCUCGUUCCAUAGGAGAAAACUGCGGGUUCGAGUCCCCUACGGAACG [C5G C24G C30G C31U U35A A36U G44A G63C],0.966
